Reference: ChEMBL document CHEMBL3525944, “Nonlinear pharmacokinetics of 5-methoxy-N,N-dimethyltryptamine in mice” (Drug Metab Dispos, 2011)

Legend:
Mus musculus [1] = assay: Dose normalized AUC (0 to infinity) in wild-type FVB/N mouse at 2 mg/kg, iv by LC-MS/MS analysis; format: ADME, organism-based; parameters: dose 2 mg/kg, route intravenous; conditions: in vivo
Mus musculus [2] = assay: Dose normalized AUC (0 to infinity) in wild-type FVB/N mouse at 10 mg/kg, iv by LC-MS/MS analysis; format: ADME, organism-based; parameters: dose 10 mg/kg, route intravenous; conditions: in vivo
Mus musculus [3] = assay: Dose normalized AUC (0 to infinity) in wild-type FVB/N mouse at 20 mg/kg, iv by LC-MS/MS analysis; format: ADME, organism-based; parameters: dose 20 mg/kg, route intravenous; conditions: in vivo
[4] = Clearance in wild-type FVB/N mouse at 2 mg/kg, iv by LC-MS/MS analysis; format: ADME, organism-based; parameters: dose 2 mg/kg, route intravenous; conditions: in vivo
[5] = Clearance in wild-type FVB/N mouse at 10 mg/kg, iv by LC-MS/MS analysis; format: ADME, organism-based; parameters: dose 10 mg/kg, route intravenous; conditions: in vivo
[6] = Clearance in wild-type FVB/N mouse at 20 mg/kg, iv by LC-MS/MS analysis; format: ADME, organism-based; parameters: dose 20 mg/kg, route intravenous; conditions: in vivo
[7] = Volume of distribution at steady state in wild-type FVB/N mouse at 2 mg/kg, iv by LC-MS/MS analysis; format: ADME, organism-based; parameters: dose 2 mg/kg, route intravenous; conditions: in vivo, read-out: Vdss
Procedure, shortened: (§1)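 Male 8-week FVB/N wild-type or CYP2D6-humanized mice (25-30 g) given 5-MeO-DMT oxalate in saline i.v. at 5 µL/g body weight. Serum collected 0-180 min, N = 3 per time point, proteins precipitated with ice-cold acetonitrile containing internal standard, LC-MS/MS. Noncompartmental analysis of composite mean data; t1/2 = 0.693/terminal slope; Vss = CL×AUMC/AUC, CL = dose/AUC0→∞.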

[8] = Volume of distribution at steady state in wild-type FVB/N mouse at 10 mg/kg, iv by LC-MS/MS analysis; format: ADME, organism-based; parameters: dose 10 mg/kg, route intravenous; conditions: in vivo, read-out: Vdss; procedure, shortened: as §1
[9] = Volume of distribution at steady state in wild-type FVB/N mouse at 20 mg/kg, iv by LC-MS/MS analysis; format: ADME, organism-based; parameters: dose 20 mg/kg, route intravenous; conditions: in vivo, read-out: Vdss; procedure, shortened: as §1
[10] = Half life in wild-type FVB/N mouse at 2 mg/kg, iv by LC-MS/MS analysis; format: ADME, organism-based; parameters: dose 2 mg/kg, route intravenous; conditions: in vivo; procedure, shortened: as §1
[11] = Half life in wild-type FVB/N mouse at 10 mg/kg, iv by LC-MS/MS analysis; format: ADME, organism-based; parameters: dose 10 mg/kg, route intravenous; conditions: in vivo
[12] = Half life in wild-type FVB/N mouse at 20 mg/kg, iv by LC-MS/MS analysis; format: ADME, organism-based; parameters: dose 20 mg/kg, route intravenous; conditions: in vivo; procedure, shortened: as §1
Mus musculus [13] = assay: AUC (0 to infinity) in wild-type FVB/N mouse at 2 mg/kg, ip by LC-MS/MS analysis; format: ADME, organism-based, Plasma; parameters: time infinity, dose 2 mg/kg, route intraperitoneal; conditions: in vivo
Mus musculus [14] = assay: AUC (0 to infinity) in wild-type FVB/N mouse at 10 mg/kg, ip by LC-MS/MS analysis; format: ADME, organism-based, Plasma; parameters: time infinity, dose 10 mg/kg, route intraperitoneal; conditions: in vivo
Mus musculus [15] = assay: AUC (0 to infinity) in wild-type FVB/N mouse at 20 mg/kg, ip by LC-MS/MS analysis; format: ADME, organism-based, Plasma; parameters: time infinity, dose 20 mg/kg, route intraperitoneal; conditions: in vivo
Mus musculus [16] = assay: Dose normalized AUC (0 to infinity) in wild-type FVB/N mouse at 2 mg/kg, ip by LC-MS/MS analysis; format: ADME, organism-based; parameters: dose 2 mg/kg, route intraperitoneal; conditions: in vivo
[17] = Toxicity in mouse; format: organism-based; conditions: in vivo
Serum [18] = assay: Drug recovery in wild-type FVB/N mouse serum by LC-MS/MS analysis; format: ADME, cell-free
Serum [19] = assay: Drug recovery in CYP2D6-humanized transgenic FVB/N mouse serum by LC-MS/MS analysis; format: ADME, cell-free
Serum [20] = assay: Drug uptake in wild-type FVB/N mouse serum by LC-MS/MS analysis; format: ADME, cell-free; conditions: read-out: Drug uptake
Serum [21] = assay: Drug uptake in CYP2D6-humanized transgenic FVB/N mouse serum by LC-MS/MS analysis; format: ADME, cell-free; conditions: read-out: Drug uptake
Brain [22] = assay: Stability in wild-type FVB/N mouse brain at -80 degC; format: ADME
Procedure, shortened: (§2)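 Pilot test of 5-MeO-DMT in mouse brain homogenate (ice-cold saline) stored at -80°C over one year, quantified by LC-MS/MS after liquid-liquid extraction.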

Brain [23] = assay: Stability in CYP2D6-humanized transgenic FVB/N mouse brain at -80 degC; format: ADME; procedure, shortened: as §2
Mus musculus [24] = assay: AUC (0 to infinity) in wild-type FVB/N mouse at 2 mg/kg, iv by LC-MS/MS analysis; format: ADME, organism-based, Plasma; parameters: time infinity, dose 2 mg/kg, route intravenous; conditions: in vivo
Mus musculus [25] = assay: AUC (0 to infinity) in wild-type FVB/N mouse at 10 mg/kg, iv by LC-MS/MS analysis; format: ADME, organism-based, Plasma; parameters: dose 10 mg/kg, route intravenous, time infinity; conditions: in vivo
Mus musculus [26] = assay: Dose normalized AUC (0 to infinity) in wild-type FVB/N mouse at 10 mg/kg, ip by LC-MS/MS analysis; format: ADME, organism-based; parameters: dose 10 mg/kg, route intraperitoneal; conditions: in vivo
Mus musculus [27] = assay: Dose normalized AUC (0 to infinity) in wild-type FVB/N mouse at 20 mg/kg, ip by LC-MS/MS analysis; format: ADME, organism-based; parameters: dose 20 mg/kg, route intraperitoneal; conditions: in vivo
[28] = Tmax in wild-type FVB/N mouse at 2 mg/kg, ip by LC-MS/MS analysis; format: ADME, organism-based; parameters: dose 2 mg/kg, route intraperitoneal; conditions: in vivo
Procedure, shortened: (§3)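 Male 8-week FVB/N wild-type or CYP2D6-humanized mice given 5-MeO-DMT oxalate in saline i.p. at 10 µL/g body weight. Serum sampled 0-180 min, N = 4 per time point, processed by acetonitrile protein precipitation with internal standard, quantified by LC-MS/MS. Tmax taken as observed from composite mean serum concentration-time data.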

[29] = Tmax in wild-type FVB/N mouse at 10 mg/kg, ip by LC-MS/MS analysis; format: ADME, organism-based; parameters: dose 10 mg/kg, route intraperitoneal; conditions: in vivo; procedure, shortened: as §3
[30] = Tmax in wild-type FVB/N mouse at 20 mg/kg, ip by LC-MS/MS analysis; format: ADME, organism-based; parameters: dose 20 mg/kg, route intraperitoneal; conditions: in vivo; procedure, shortened: as §3
[31] = Cmax in wild-type FVB/N mouse at 2 mg/kg, ip by LC-MS/MS analysis; format: ADME, organism-based; parameters: dose 2 mg/kg, route intraperitoneal; conditions: in vivo
[32] = Cmax in wild-type FVB/N mouse at 10 mg/kg, ip by LC-MS/MS analysis; format: ADME, organism-based; parameters: dose 10 mg/kg, route intraperitoneal; conditions: in vivo
[33] = Cmax in wild-type FVB/N mouse at 20 mg/kg, ip by LC-MS/MS analysis; format: ADME, organism-based; parameters: dose 20 mg/kg, route intraperitoneal; conditions: in vivo
[34] = Bioavailability in wild-type FVB/N mouse at 2 mg/kg, ip by LC-MS/MS analysis; format: ADME, organism-based; conditions: in vivo
[35] = Bioavailability in wild-type FVB/N mouse at 10 mg/kg, ip by LC-MS/MS analysis; format: ADME, organism-based; conditions: in vivo

SMILES: COc1ccc2[nH]cc(CCN(C)C)c2c1.O=C(O)C(=O)O
- AUC/dose (Mus musculus [1]): 5.19 kg·min/L
- AUC/dose (Mus musculus [2]): 10.6 kg·min/L
- AUC/dose (Mus musculus [3]): 10 kg·min/L
- clearance [4]: 190 mL/min/kg
- clearance [5]: 94 mL/min/kg
- clearance [6]: 100 mL/min/kg
- Vd [7]: 2.27 L/kg
- Vd [8]: 2.08 L/kg
- Vd [9]: 1.84 L/kg
- half-life [10]: 9.2 min
- half-life [11]: 12 min
- half-life [12]: 15 min
- AUC (Mus musculus [13]): 24.9 µmol·min/L
- AUC (Mus musculus [14]): 231 µmol·min/L
- AUC (Mus musculus [15]): 654 µmol·min/L
- AUC/dose (Mus musculus [16]): 2.71 kg·min/L
- LD50 [17]: 48 mg/kg
- Drug recovery (Serum [18]): 62%
- Drug recovery (Serum [19]): 62%
- concentration (Serum [20]): 4.1 nM
- concentration (Serum [21]): 4.1 nM
- Stability (Brain [22]): > 1 yr
- Stability (Brain [23]): > 1 yr
- AUC (Mus musculus [24]): 47.6 µmol·min/L
- AUC (Mus musculus [25]): 487 µmol·min/L
- AUC/dose (Mus musculus [26]): 5.03 kg·min/L
- AUC/dose (Mus musculus [27]): 7.13 kg·min/L
- Tmax [28]: 3 min
- Tmax [29]: 5 min
- Tmax [30]: 5 min
- Cmax [31]: 1310 nM
- Cmax [32]: 7000 nM
- Cmax [33]: 15800 nM
- bioavailability [34]: 52.2%
- bioavailability [35]: 47.3%
